Source: ChEMBL document CHEMBL3774373, “Activity and Predicted Nephrotoxicity of Synthetic Antibiotics Based on Polymyxin B” (J Med Chem, 2016)
Values after ≈ are worked out from the molar mass of the structure shown. Bridge positions count the residues as written; N and C are the ends. Square brackets hold non-standard residues; d marks the D form. Peptide text beside a SMILES is read from it. * marks the point of attachment. ξ: configuration not given here. Bip = N[C@@H](Cc1ccc(-c2ccccc2)cc1)C(=O)O; Phe(4-NH2) = Nc1ccc(C[C@H](N)C(=O)O)cc1; ξGly(octyl) = CCCCCCCCC(N)C(=O)O; hSer = N[C@@H](CCO)C(=O)O; Octanoyl = CCCCCCCC(=O)*; Dab = NCC[C@H](N)C(=O)O

Experiments:
Escherichia coli = assay: Antibacterial activity against Escherichia coli ATCC 25922 after 18 hrs by 2 fold serial dilution method; assay type: functional; settings: ATCC 25922, 18 h
How it was run: (§1)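 Overnight cultures in nutrient or Mueller Hinton broth at 37 °C with shaking, diluted 50-fold into fresh MHB and grown 1.5–3 h to mid-log. Inoculum 5×10^5 CFU/mL in 2-fold serial dilutions, final range 32 to 0.015 μg/mL. MIC read visually after 18 h at 37 °C as the lowest concentration with no visible growth.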

Klebsiella pneumoniae [1] = assay: Antibacterial activity against Klebsiella pneumoniae ATCC 13883 after 18 hrs by 2 fold serial dilution method; assay type: functional; settings: ATCC 13883, 18 h; how it was run: as §1
Klebsiella pneumoniae [2] = assay: Antibacterial activity against multidrug resistant Klebsiella pneumoniae ATCC 700603 after 18 hrs by 2 fold serial dilution method; assay type: functional; settings: Klebsiella pneumoniae, 700603, 18 h
How it was run: (§2)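 Overnight cultures at 37 °C in nutrient or Mueller Hinton broth with shaking were diluted 50-fold in MHB and grown 1.5–3 h to mid-log phase. The inoculum was 5×10^5 CFU/mL in MHB. Compounds were 2-fold serially diluted, final 32 to 0.015 μg/mL. After 18 h at 37 °C, the MIC was read visually as the lowest concentration with no visible growth.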

Klebsiella pneumoniae [3] = assay: Antibacterial activity against Klebsiella pneumoniae ATCC BAA-2146 expressing NDM-1 after 18 hrs by 2 fold serial dilution method; assay type: functional; settings: ATCC BAA-2146, 18 h; how it was run: as §2
Acinetobacter baumannii [4] = assay: Antibacterial activity against Acinetobacter baumannii ATCC 19606 after 18 hrs by 2 fold serial dilution method; assay type: functional; settings: ATCC 19606, 18 h; how it was run: as §1
Pseudomonas aeruginosa [5] = assay: Antibacterial activity against Pseudomonas aeruginosa ATCC 27853 after 18 hrs by 2 fold serial dilution method; assay type: functional; settings: ATCC 27853, 18 h; how it was run: as §1
Pseudomonas aeruginosa [6] = assay: Antibacterial activity against clinical isolate polymyxin resistant Pseudomonas aeruginosa FADDI-PA070 after 18 hrs by 2 fold serial dilution method; assay type: functional; settings: FADDI-PA070, 18 h
How it was run: (§3)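 Polymyxin-resistant clinical isolates were grown overnight at 37 °C in NB or MHB with shaking, diluted 50-fold in MHB and grown 1.5–3 h to mid-log phase. The inoculum was 5×10^5 CFU/mL. Compounds were 2-fold broth serial dilutions, final 32 to 0.015 μg/mL; the polymyxin controls ran 128–0.06 μg/mL. The MIC was the lowest concentration with no visible growth after 18 h at 37 °C.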

Pseudomonas aeruginosa [7] = assay: Antibacterial activity against clinical isolate polymyxin resistant Pseudomonas aeruginosa PA9704 after 18 hrs by 2 fold serial dilution method; assay type: functional; settings: PA9704, 18 h; how it was run: as §3
Acinetobacter baumannii [8] = assay: Antibacterial activity against clinical isolate carbapenem and polymyxin resistant Acinetobacter baumannii Ptyela 100734512:2 after 18 hrs by 2 fold serial dilution method; assay type: functional; settings: Ptyela 100734512:2, 18 h; how it was run: as §3
Klebsiella pneumoniae [9] = assay: Antibacterial activity against clinical isolate carbapenem and polymyxin resistant Klebsiella pneumoniae Koprana 100650661:1 after 18 hrs by 2 fold serial dilution method; assay type: functional; settings: Koprana 100650661:1, 18 h; how it was run: as §3
Klebsiella pneumoniae [10] = assay: Antibacterial activity against clinical isolate carbapenem and polymyxin resistant Klebsiella pneumoniae 138-16357-20362 after 18 hrs by 2 fold serial dilution method; assay type: functional; settings: 138-16357-20362, 18 h; how it was run: as §3
[11] = Cytotoxicity against human HepG2 cells after 24 hrs by resazurin assay; assay type: cell-based; settings: HepG2 cells
Staphylococcus aureus = assay: microbe, parasite or virus in culture; settings: ATCC 25923, 18 h

SMILES	MIC (Escherichia coli)	MIC (Klebsiella pneumoniae [1])	MIC (Klebsiella pneumoniae [2])	MIC (Klebsiella pneumoniae [3])	MIC (Acinetobacter baumannii [4])	MIC (Pseudomonas aeruginosa [5])	MIC (Pseudomonas aeruginosa [6])	MIC (Pseudomonas aeruginosa [7])	MIC (Acinetobacter baumannii [8])	MIC (Klebsiella pneumoniae [9])	MIC (Klebsiella pneumoniae [10])	CC50 at 24 h [11]	MIC (Staphylococcus aureus)
CCCCCCCC(=O)N[C@@H](CCN)C(=O)N[C@H](C(=O)N[C@@H](CCN)C(=O)N[C@H]1CCNC(=O)[C@H]([C@@H](C)O)NC(=O)[C@H](CCN)NC(=O)[C@H](CCN)NC(=O)[C@H](Cc2ccc(-c3ccccc3)cc2)NC(=O)[C@@H](Cc2ccccc2)NC(=O)[C@H](CCN)NC1=O)[C@@H](C)O (Octanoyl-[Dab]T[Dab][Dab][Dab][dF][Bip][Dab][Dab]T; lactam 4-C)	1 µg/mL (≈ 0.769 µM)	4 µg/mL (≈ 3.08 µM)	2 µg/mL (≈ 1.54 µM)	1 µg/mL (≈ 0.769 µM)	1 µg/mL (≈ 0.769 µM)	2 µg/mL (≈ 1.54 µM)	16 µg/mL (≈ 12.3 µM)	16 µg/mL (≈ 12.3 µM)	32 µg/mL (≈ 24.6 µM)	32 µg/mL (≈ 24.6 µM)	> 32 µg/mL	117 µM	8 µg/mL (≈ 6.16 µM)
CCCCCCCCC1NC(=O)[C@@H](Cc2ccccc2)NC(=O)[C@H](CCN)NC(=O)[C@@H](NC(=O)[C@H](CCN)NC(=O)[C@@H](NC(=O)[C@H](CCN)NC(=O)CCCCCCC)[C@@H](C)O)CCNC(=O)[C@H]([C@@H](C)O)NC(=O)[C@H](CCN)NC(=O)[C@H](CCN)NC1=O (some centres not stated) (Octanoyl-[Dab]T[Dab][Dab][Dab][dF][ξGly(octyl)][Dab][Dab]T; lactam 4-C)	1 µg/mL (≈ 0.803 µM)	2 µg/mL (≈ 1.61 µM)	2 µg/mL (≈ 1.61 µM)	1 µg/mL (≈ 0.803 µM)	1 µg/mL (≈ 0.803 µM)	2 µg/mL (≈ 1.61 µM)	16 µg/mL (≈ 12.8 µM)	8 µg/mL (≈ 6.42 µM)	8 µg/mL (≈ 6.42 µM)	32 µg/mL (≈ 25.7 µM)	32 µg/mL (≈ 25.7 µM)	116 µM	8 µg/mL (≈ 6.42 µM)
CCCCCCCC(=O)N[C@@H](CCN)C(=O)N[C@H](C(=O)N[C@@H](CCN)C(=O)N[C@H]1CCNC(=O)[C@H]([C@@H](C)O)NC(=O)[C@H](CCN)NC(=O)[C@H](Cc2ccc(N)cc2)NC(=O)[C@H](CC(C)C)NC(=O)[C@@H](Cc2ccccc2)NC(=O)[C@H](CCN)NC1=O)[C@@H](C)O	0.5 µg/mL (≈ 0.4 µM)	8 µg/mL (≈ 6.39 µM)	1 µg/mL (≈ 0.799 µM)	2 µg/mL (≈ 1.6 µM)	4 µg/mL (≈ 3.2 µM)	8 µg/mL (≈ 6.39 µM)	32 µg/mL (≈ 25.6 µM)	> 32 µg/mL	> 32 µg/mL	> 32 µg/mL	> 32 µg/mL	–	> 32 µg/mL
CCCCCCCC(=O)N[C@@H](CCN)C(=O)N[C@H](C(=O)N[C@@H](CCN)C(=O)N[C@H]1CCNC(=O)[C@H]([C@@H](C)O)NC(=O)[C@H](CCN)NC(=O)[C@H](CCO)NC(=O)[C@H](CC(C)C)NC(=O)[C@@H](Cc2ccccc2)NC(=O)[C@H](CCN)NC1=O)[C@@H](C)O (Octanoyl-[Dab]T[Dab][Dab][Dab][dF]L[hSer][Dab]T; lactam 4-C)	1 µg/mL (≈ 0.84 µM)	> 32 µg/mL	2 µg/mL (≈ 1.68 µM)	2 µg/mL (≈ 1.68 µM)	8 µg/mL (≈ 6.72 µM)	4 µg/mL (≈ 3.36 µM)	> 32 µg/mL	> 32 µg/mL	> 32 µg/mL	> 32 µg/mL	> 32 µg/mL	> 300 µM	> 32 µg/mL
CCCCCCCC(=O)N[C@@H](CCN)C(=O)N[C@H](C(=O)N[C@@H](CCN)C(=O)N[C@H]1CCNC(=O)[C@H]([C@@H](C)O)NC(=O)[C@H](CCN)NC(=O)[C@H](CCNC(=O)[C@@H](N)CCC(=O)O)NC(=O)[C@H](CC(C)C)NC(=O)[C@@H](Cc2ccccc2)NC(=O)[C@H](CCN)NC1=O)[C@@H](C)O (Octanoyl-[Dab]T[Dab][Dab][Dab][dF]L[Dab](Glu)[Dab]T; lactam 4-C)	1 µg/mL (≈ 0.758 µM)	8 µg/mL (≈ 6.07 µM)	4 µg/mL (≈ 3.03 µM)	4 µg/mL (≈ 3.03 µM)	4 µg/mL (≈ 3.03 µM)	8 µg/mL (≈ 6.07 µM)	> 32 µg/mL	> 32 µg/mL	> 32 µg/mL	> 32 µg/mL	> 32 µg/mL	> 300 µM	> 32 µg/mL
CCCCCCCC(=O)N[C@@H](CCN)C(=O)N[C@H](C(=O)N[C@@H](CCN)C(=O)N[C@H]1CCNC(=O)[C@H]([C@@H](C)O)NC(=O)[C@H](Cc2ccc(N)cc2)NC(=O)[C@H](CCN)NC(=O)[C@H](CC(C)C)NC(=O)[C@@H](Cc2ccccc2)NC(=O)[C@H](CCN)NC1=O)[C@@H](C)O (Octanoyl-[Dab]T[Dab][Dab][Dab][dF]L[Dab][Phe(4-NH2)]T; lactam 4-C)	16 µg/mL (≈ 12.8 µM)	> 32 µg/mL	16 µg/mL (≈ 12.8 µM)	16 µg/mL (≈ 12.8 µM)	> 32 µg/mL	32 µg/mL (≈ 25.6 µM)	> 32 µg/mL	> 32 µg/mL	> 32 µg/mL	> 32 µg/mL	> 32 µg/mL	> 300 µM	> 32 µg/mL
